Experimental data as given in paper PMC3377471 (Journal of the American Chemical Society, 2012).
*1 amine or outer side, *2 acyl side, *3 side chain or, on linkers, in order; H or OH if unused. Where a SMILES comes first, the peptide text is derived from it. [ ]: non-standard residue; d: D form. X1 = O=C([C@H]1CCC[C@@H]1N[*:1])[*:2]; X2 = O=C([C@H]1CNC[C@@H]1N[*:1])[*:2]; β3hR = N=C(N)NCCC[C@H](N)CC(=O)O; β3hT = C[C@@H](O)[C@H](N)CC(=O)O; β3hE = N[C@@H](CCC(=O)O)CC(=O)O

Key:
[1] = target: designed protein gp41-5; assay: competition fluorescence polarization; set-up: species or system HIV; settings: read-out: Ki for binding to gp41-5; competition FP assay
Summary of the method: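 Competition fluorescence polarization binding of test compound to a designed gp41-5 construct made of three NHR segments and two CHR segments joined by flexible loops. Ki reported.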

[2] = tested on: proteinase K; assay: in vitro; assay type: in vitro ADME; settings: isolated enzyme proteinase k
[3] = tested on: HIV-1 DJ258; assay type: cell-based
[4] = tested on: HIV-1 JRFL; assay type: cell-based
[5] = tested on: HIV-1 CC 7/86; assay type: cell-based
[6] = tested on: HIV-1 UG270; assay type: cell-based
[7] = target: proteinase K (Parengyodontium album, UniProt P06873); settings: in vitro, ref 3a; cited from earlier work
[8] = target: gp41-derived NHR peptide N36 (Human immunodeficiency virus type 1 group M subtype B, UniProt P04578); assay type: physicochemical, HIV; settings: variable-temperature CD; co-assembly with NHR peptide N36
Sequence of gp41-derived NHR peptide N36 (P04578 546-581 limits assumed): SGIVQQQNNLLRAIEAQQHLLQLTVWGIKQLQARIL

Sequence of proteinase K (Parengyodontium album, UniProt P06873) (P06873 106-384): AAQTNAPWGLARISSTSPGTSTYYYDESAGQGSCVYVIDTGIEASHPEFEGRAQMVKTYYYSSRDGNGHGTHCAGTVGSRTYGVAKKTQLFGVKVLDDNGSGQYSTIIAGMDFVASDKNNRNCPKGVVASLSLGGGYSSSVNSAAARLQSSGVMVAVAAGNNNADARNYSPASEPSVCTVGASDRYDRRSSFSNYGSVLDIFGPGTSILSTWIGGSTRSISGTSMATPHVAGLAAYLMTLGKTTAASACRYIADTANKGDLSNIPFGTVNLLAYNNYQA

Molecule	Ki [1] [nM]	half-life [2] [min]	IC50 [3] [nM]	IC50 [4] [nM]	IC50 [5] [nM]	IC50 [6] [nM]	resistance to degradation by proteinase K relative to α-peptide T-2635 [7]	apparent Tm of helix-bundle with N36 [8] [°C]
CC[C@H](C)[C@H](NC(=O)[C@H](C)NC(=O)C[C@H](CCCNC(=N)N)NC(=O)[C@H](CC(=O)O)NC(=O)[C@H](Cc1c[nH]c2ccccc12)NC(=O)C[C@H](C)NC(=O)[C@H](CCC(=O)O)NC(=O)[C@H](Cc1c[nH]c2ccccc12)NC(=O)[C@@H](NC(=O)C[C@@H](NC(C)=O)[C@@H](C)O)[C@@H](C)O)C(=O)N[C@@H](C)C(=O)N[C@@H](CCC(=O)O)CC(=O)N[C@@H](Cc1ccc(O)cc1)C(=O)N[C@@H](C)C(=O)N[C@@H](C)CC(=O)N[C@@H](CCCNC(=N)N)C(=O)N[C@H](C(=O)N[C@@H](CCC(=O)O)C(=O)N[C@@H](C)CC(=O)N[C@@H](CC(C)C)C(=O)N[C@H](C(=O)N[C@@H](CCCNC(=N)N)CC(=O)N[C@@H](C)C(=O)N[C@@H](C)C(=O)N[C@@H](CCC(N)=O)C(=O)N[C@@H](CCC(=O)O)CC(=O)N[C@@H](CCC(N)=O)C(=O)N[C@@H](CCC(N)=O)C(=O)N[C@@H](CCC(=O)O)CC(=O)N[C@@H](CCCCN)C(=O)N[C@@H](CC(N)=O)C(=O)N[C@@H](CCC(=O)O)C(=O)N[C@@H](C)CC(=O)N[C@@H](C)C(=O)N[C@@H](CC(C)C)C(=O)N[C@@H](CCCNC(=N)N)CC(=O)N[C@@H](CCC(=O)O)C(=O)N[C@@H](CC(C)C)C(N)=O)[C@@H](C)CC)[C@@H](C)CC [1α/β]	3800	4	–	–	–	–	–	–
CC[C@H](C)[C@H](NC(=O)[C@H](C)NC(=O)[C@H]1CNC[C@@H]1NC(=O)[C@H](CC(=O)O)NC(=O)[C@H](Cc1c[nH]c2ccccc12)NC(=O)[C@H]1CCC[C@@H]1NC(=O)[C@H](CCC(=O)O)NC(=O)[C@H](Cc1c[nH]c2ccccc12)NC(=O)[C@@H](NC(=O)C[C@@H](NC(C)=O)[C@@H](C)O)[C@@H](C)O)C(=O)N[C@@H](C)C(=O)N[C@@H](CCC(=O)O)CC(=O)N[C@@H](Cc1ccc(O)cc1)C(=O)N[C@@H](C)C(=O)N[C@H]1CCC[C@@H]1C(=O)N[C@@H](CCCNC(=N)N)C(=O)N[C@H](C(=O)N[C@@H](CCC(=O)O)C(=O)N[C@H]1CCC[C@@H]1C(=O)N[C@@H](CC(C)C)C(=O)N[C@H](C(=O)N[C@H]1CNC[C@@H]1C(=O)N[C@@H](C)C(=O)N[C@@H](C)C(=O)N[C@@H](CCC(N)=O)C(=O)N[C@@H](CCC(=O)O)CC(=O)N[C@@H](CCC(N)=O)C(=O)N[C@@H](CCC(N)=O)C(=O)N[C@@H](CCC(=O)O)CC(=O)N[C@@H](CCCCN)C(=O)N[C@@H](CC(N)=O)C(=O)N[C@@H](CCC(=O)O)C(=O)N[C@H]1CCC[C@@H]1C(=O)N[C@@H](C)C(=O)N[C@@H](CC(C)C)C(=O)N[C@H]1CNC[C@@H]1C(=O)N[C@@H](CCC(=O)O)C(=O)N[C@@H](CC(C)C)C(N)=O)[C@@H](C)CC)[C@@H](C)CC [2α/β] (Ac-[β3hT]TWE[X1]WD[X2]AIA[β3hE]YA[X1]RIE[X1]LI[X2]AAQ[β3hE]QQ[β3hE]KNE[X1]AL[X2]EL-NH2; N-terminus and C-terminus assumed)	–	–	42	131	47	39	~ 300 fold	–
CC[C@H](C)[C@H](NC(=O)[C@H](C)NC(=O)C[C@H](CCCNC(=N)N)NC(=O)[C@H](CC(=O)O)NC(=O)[C@H](Cc1c[nH]c2ccccc12)NC(=O)C[C@H](CCC(=O)O)NC(=O)[C@H](CCC(=O)O)NC(=O)[C@H](Cc1c[nH]c2ccccc12)NC(=O)[C@@H](NC(=O)C[C@H](CCCNC(=N)N)NC(C)=O)[C@@H](C)O)C(=O)N[C@@H](C)C(=O)N[C@@H](CCC(=O)O)CC(=O)N[C@@H](Cc1ccc(O)cc1)C(=O)N[C@@H](C)C(=O)N[C@@H](CCCNC(=N)N)CC(=O)N[C@@H](CCCNC(=N)N)C(=O)N[C@H](C(=O)N[C@@H](CCC(=O)O)C(=O)N[C@@H](CCC(=O)O)CC(=O)N[C@@H](CC(C)C)C(=O)N[C@H](C(=O)N[C@@H](CCCNC(=N)N)CC(=O)N[C@@H](C)C(=O)N[C@@H](C)C(=O)N[C@@H](CCC(N)=O)C(=O)N[C@@H](CCC(=O)O)CC(=O)N[C@@H](CCC(N)=O)C(=O)N[C@@H](CCC(N)=O)C(=O)N[C@@H](CCCNC(=N)N)CC(=O)N[C@@H](CCCCN)C(=O)N[C@@H](CC(N)=O)C(=O)N[C@@H](CCC(=O)O)C(=O)N[C@@H](CCC(=O)O)CC(=O)N[C@@H](C)C(=O)N[C@@H](CC(C)C)C(=O)N[C@@H](CCCNC(=N)N)CC(=O)N[C@@H](CCC(=O)O)C(=O)N[C@@H](CC(C)C)C(N)=O)[C@@H](C)CC)[C@@H](C)CC [4α/β] (Ac-[β3hR]TWE[β3hE]WD[β3hR]AIA[β3hE]YA[β3hR]RIE[β3hE]LI[β3hR]AAQ[β3hE]QQ[β3hR]KNE[β3hE]AL[β3hR]EL-NH2; N-terminus and C-terminus assumed)	11	3.5	78	153	49	56	–	–
Ac-RTWEEWDRAIAEYARRIEELIRAAQEQQRKNEEALREL-NH2 (N-terminus and C-terminus assumed) [3α]	< 0.2	–	–	–	–	–	–	91
Enfuvirtide	–	–	200	180	140	110	–	–
